target: T1, Adenosine receptor A1 (Homo sapiens, UniProt P30542); assay: Displacement of [3H]CCPA from human A1 receptor expressed in CHO cell membrane by radioligand binding assay; type: cell membranes
T1 sequence (P30542 whole entry): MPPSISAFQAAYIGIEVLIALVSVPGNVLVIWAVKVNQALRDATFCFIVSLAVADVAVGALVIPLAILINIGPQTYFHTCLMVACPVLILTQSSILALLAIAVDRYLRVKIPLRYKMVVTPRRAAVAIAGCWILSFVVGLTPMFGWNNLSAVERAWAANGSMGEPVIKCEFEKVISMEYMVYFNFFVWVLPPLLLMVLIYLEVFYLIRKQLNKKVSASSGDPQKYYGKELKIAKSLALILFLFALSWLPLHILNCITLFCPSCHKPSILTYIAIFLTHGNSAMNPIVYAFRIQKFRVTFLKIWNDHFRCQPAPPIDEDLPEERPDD
Outline: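 CHO membranes prepared by 1,000 x g clearing, then 100,000 x g sedimentation, resuspended in 50 mM Tris/HCl pH 7.4 and kept at -80 °C. Labelled with 1 nM radioligand; nonspecific binding with theophylline (1 mM). Ki values from SCTFIT, mean of 3-6 replicates.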

SMILES	Ki [nM]
CCOC(=O)C[C@H](Nc1nc2nn(C)cc2c2nc(-c3ccco3)nn12)C(=O)OCC	552
CCOC(=O)[C@@H](Cc1c[nH]c2ccccc12)Nc1nc2nn(C)cc2c2nc(-c3ccco3)nn12	1570
CCOC(=O)[C@H](Cc1ccc(O)cc1)Nc1nc2nn(C)cc2c2nc(-c3ccco3)nn12	617
CCOC(=O)[C@H](Cc1ccccc1)Nc1nc2nn(C)cc2c2nc(-c3ccco3)nn12	1820
COC(=O)[C@@H]1CCCN1c1nc2nn(C)cc2c2nc(-c3ccco3)nn12	2270
CCOC(=O)C(Nc1nc2nn(C)cc2c2nc(-c3ccco3)nn12)c1ccccc1 (racemic)	173
CCOC(=O)C(Nc1nc2nn(C)cc2c2nc(-c3ccco3)nn12)C(O)c1ccccc1 (racemic)	882
CCOC(=O)C(CC(C)C)Nc1nc2nn(C)cc2c2nc(-c3ccco3)nn12 (racemic)	322
CCOC(=O)C(Nc1nc2nn(C)cc2c2nc(-c3ccco3)nn12)C(C)C (racemic)	591

Now from value to compound:

Ki [nM]	SMILES
901	CCOC(=O)CCCNc1nc2nn(C)cc2c2nc(-c3ccco3)nn12
919	CCOC(=O)CC[C@H](Nc1nc2nn(C)cc2c2nc(-c3ccco3)nn12)C(=O)OCC
2200	CCOC(=O)C(C)Nc1nc2nn(C)cc2c2nc(-c3ccco3)nn12 (racemic)
312	CCOC(=O)C(CO)Nc1nc2nn(C)cc2c2nc(-c3ccco3)nn12 (racemic)
388	CCCCC(Nc1nc2nn(C)cc2c2nc(-c3ccco3)nn12)C(=O)OCC (racemic)

target: T2, Adenosine receptor A2b (Homo sapiens, UniProt P29275); assay: Antagonist activity at human A2B receptor expressed in CHO cell membrane assessed as reduction in NECA-stimulated adenylyl cyclase activity in presence of [alpha32P]ATP; type: functional, cell membranes
T2 sequence (P29275 whole entry): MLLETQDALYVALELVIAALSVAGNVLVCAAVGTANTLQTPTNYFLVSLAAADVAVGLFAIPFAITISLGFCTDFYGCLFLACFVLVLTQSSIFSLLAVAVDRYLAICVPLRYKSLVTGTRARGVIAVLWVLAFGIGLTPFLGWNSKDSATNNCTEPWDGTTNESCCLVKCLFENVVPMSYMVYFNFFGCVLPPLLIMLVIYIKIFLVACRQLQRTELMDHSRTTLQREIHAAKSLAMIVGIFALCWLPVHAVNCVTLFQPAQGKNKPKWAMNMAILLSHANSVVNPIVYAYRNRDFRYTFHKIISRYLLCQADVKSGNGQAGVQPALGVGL

SMILES	IC50 [nM]
CCOC(=O)C[C@H](Nc1nc2nn(C)cc2c2nc(-c3ccco3)nn12)C(=O)OCC	> 10000
CCOC(=O)[C@H](Cc1ccc(O)cc1)Nc1nc2nn(C)cc2c2nc(-c3ccco3)nn12	> 10000
CCOC(=O)[C@H](Cc1ccccc1)Nc1nc2nn(C)cc2c2nc(-c3ccco3)nn12	> 10000
COC(=O)[C@@H]1CCCN1c1nc2nn(C)cc2c2nc(-c3ccco3)nn12	> 10000
CCOC(=O)C(Nc1nc2nn(C)cc2c2nc(-c3ccco3)nn12)c1ccccc1 (racemic)	> 10000
CCOC(=O)C(Nc1nc2nn(C)cc2c2nc(-c3ccco3)nn12)C(O)c1ccccc1 (racemic)	> 10000
CCOC(=O)C(CC(C)C)Nc1nc2nn(C)cc2c2nc(-c3ccco3)nn12 (racemic)	> 10000
CCOC(=O)C(Nc1nc2nn(C)cc2c2nc(-c3ccco3)nn12)C(C)C (racemic)	> 10000

The next lines start with the values.

IC50 [nM]	SMILES
> 10000	CCOC(=O)CCCNc1nc2nn(C)cc2c2nc(-c3ccco3)nn12
> 10000	CCOC(=O)CC[C@H](Nc1nc2nn(C)cc2c2nc(-c3ccco3)nn12)C(=O)OCC
> 10000	CCOC(=O)C(C)Nc1nc2nn(C)cc2c2nc(-c3ccco3)nn12 (racemic)
> 10000	CCCCC(Nc1nc2nn(C)cc2c2nc(-c3ccco3)nn12)C(=O)OCC (racemic)

target: Adenosine receptor A2a (Homo sapiens, UniProt P29274); assay: Displacement of [3H]-NECA from human A2A receptor expressed in CHO cell membrane by radioligand binding assay; type: cell membranes
Sequence (P29274 whole entry): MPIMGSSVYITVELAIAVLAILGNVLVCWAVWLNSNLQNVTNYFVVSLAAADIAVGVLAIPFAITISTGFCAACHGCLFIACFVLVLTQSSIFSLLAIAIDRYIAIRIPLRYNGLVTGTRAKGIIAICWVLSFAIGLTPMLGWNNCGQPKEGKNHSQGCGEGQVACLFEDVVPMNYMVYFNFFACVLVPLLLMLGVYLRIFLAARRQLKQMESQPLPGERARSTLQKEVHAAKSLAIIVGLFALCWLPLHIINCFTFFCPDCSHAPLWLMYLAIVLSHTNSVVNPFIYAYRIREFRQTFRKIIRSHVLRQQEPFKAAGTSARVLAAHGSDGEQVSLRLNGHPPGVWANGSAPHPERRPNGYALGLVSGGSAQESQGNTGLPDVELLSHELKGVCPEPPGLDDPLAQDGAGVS
Outline: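 Crude membrane fraction from transfected CHO cells, obtained by 1,000 x g then 100,000 x g centrifugation, in 50 mM Tris/HCl pH 7.4, stored at -80 °C. Radioligand at 10 nM; 100 µM R-PIA defined nonspecific binding. Ki computed with SCTFIT, mean of 3-6 replicates.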

SMILES	Ki [nM]
CCOC(=O)C[C@H](Nc1nc2nn(C)cc2c2nc(-c3ccco3)nn12)C(=O)OCC	445
CCOC(=O)[C@@H](Cc1c[nH]c2ccccc12)Nc1nc2nn(C)cc2c2nc(-c3ccco3)nn12	889
CCOC(=O)[C@H](Cc1ccc(O)cc1)Nc1nc2nn(C)cc2c2nc(-c3ccco3)nn12	1300
CCOC(=O)[C@H](Cc1ccccc1)Nc1nc2nn(C)cc2c2nc(-c3ccco3)nn12	1300
COC(=O)[C@@H]1CCCN1c1nc2nn(C)cc2c2nc(-c3ccco3)nn12	428
CCOC(=O)C(Nc1nc2nn(C)cc2c2nc(-c3ccco3)nn12)c1ccccc1 (racemic)	860
CCOC(=O)C(Nc1nc2nn(C)cc2c2nc(-c3ccco3)nn12)C(O)c1ccccc1 (racemic)	376
CCOC(=O)C(CC(C)C)Nc1nc2nn(C)cc2c2nc(-c3ccco3)nn12 (racemic)	398
CCOC(=O)C(Nc1nc2nn(C)cc2c2nc(-c3ccco3)nn12)C(C)C (racemic)	1270

Results, then the compound that gave them:

Ki [nM]	SMILES
231	CCOC(=O)CCCNc1nc2nn(C)cc2c2nc(-c3ccco3)nn12
2670	CCOC(=O)CC[C@H](Nc1nc2nn(C)cc2c2nc(-c3ccco3)nn12)C(=O)OCC
820	CCOC(=O)C(C)Nc1nc2nn(C)cc2c2nc(-c3ccco3)nn12 (racemic)
348	CCOC(=O)C(CO)Nc1nc2nn(C)cc2c2nc(-c3ccco3)nn12 (racemic)
551	CCCCC(Nc1nc2nn(C)cc2c2nc(-c3ccco3)nn12)C(=O)OCC (racemic)

target: T3, Adenosine receptor A3 (Homo sapiens, UniProt P0DMS8); assay: Displacement of [3H]-HEMADO from human A3 receptor expressed in CHO cell membrane by radioligand binding assay; type: cell membranes
T3 sequence (P0DMS8 whole entry): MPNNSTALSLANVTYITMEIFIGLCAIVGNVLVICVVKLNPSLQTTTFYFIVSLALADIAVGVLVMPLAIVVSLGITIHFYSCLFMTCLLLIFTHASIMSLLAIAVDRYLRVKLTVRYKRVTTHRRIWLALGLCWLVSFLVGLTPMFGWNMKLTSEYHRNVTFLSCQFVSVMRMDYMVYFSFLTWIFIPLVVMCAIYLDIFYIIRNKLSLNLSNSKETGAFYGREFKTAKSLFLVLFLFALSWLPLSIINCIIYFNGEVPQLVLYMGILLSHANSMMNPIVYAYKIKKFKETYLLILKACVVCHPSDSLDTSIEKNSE
Outline: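 Membranes from CHO cells with human receptor: low-speed spin at 1,000 x g, then crude membranes pelleted at 100,000 x g. Resuspended in 50 mM Tris/HCl, 10 mM MgCl2, 1 mM EDTA, pH 8.25, stored at -80 °C. Radioligand at 1 nM; nonspecific binding with 100 µM R-PIA. Ki by SCTFIT, mean of 3-6 replicates.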

SMILES	Ki [nM]
CCOC(=O)C[C@H](Nc1nc2nn(C)cc2c2nc(-c3ccco3)nn12)C(=O)OCC	16.3
CCOC(=O)[C@@H](Cc1c[nH]c2ccccc12)Nc1nc2nn(C)cc2c2nc(-c3ccco3)nn12	59.7
CCOC(=O)[C@H](Cc1ccc(O)cc1)Nc1nc2nn(C)cc2c2nc(-c3ccco3)nn12	24.6
CCOC(=O)[C@H](Cc1ccccc1)Nc1nc2nn(C)cc2c2nc(-c3ccco3)nn12	50.6
COC(=O)[C@@H]1CCCN1c1nc2nn(C)cc2c2nc(-c3ccco3)nn12	113
CCOC(=O)C(Nc1nc2nn(C)cc2c2nc(-c3ccco3)nn12)c1ccccc1 (racemic)	0.306
CCOC(=O)C(Nc1nc2nn(C)cc2c2nc(-c3ccco3)nn12)C(O)c1ccccc1 (racemic)	46.5
CCOC(=O)C(CC(C)C)Nc1nc2nn(C)cc2c2nc(-c3ccco3)nn12 (racemic)	0.5
CCOC(=O)C(Nc1nc2nn(C)cc2c2nc(-c3ccco3)nn12)C(C)C (racemic)	1.72

The next lines start with the values.

Ki [nM]	SMILES
108	CCOC(=O)CCCNc1nc2nn(C)cc2c2nc(-c3ccco3)nn12
7.55	CCOC(=O)CC[C@H](Nc1nc2nn(C)cc2c2nc(-c3ccco3)nn12)C(=O)OCC
15.5	CCOC(=O)C(C)Nc1nc2nn(C)cc2c2nc(-c3ccco3)nn12 (racemic)
17.1	CCOC(=O)C(CO)Nc1nc2nn(C)cc2c2nc(-c3ccco3)nn12 (racemic)
1.06	CCCCC(Nc1nc2nn(C)cc2c2nc(-c3ccco3)nn12)C(=O)OCC (racemic)
